Data taken from ChEMBL document CHEMBL4765328 (Eur J Med Chem, 2020).
The source made the active and inactive calls. The calls are words filed in the database; no cut-off is given here.

Columns and labels:
HT-29 = assay: Antiproliferative activity against human HT-29 cells assessed as inhibition of cell growth; type: functional, cell-based
Summary of the method: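 Growth inhibition of cancer cell lines read from dose-response curves; IC50 as mean ± SEM of at least three independent experiments.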

Jurkat = assay: Antiproliferative activity against human Jurkat cells assessed as inhibition of cell growth; type: functional, cell-based
Summary of the method: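 Compounds from 10 mM DMSO stocks; final DMSO ≤0.25%. Growth inhibition of cancer cell lines read from dose-response curves; IC50 as mean ± SEM of at least three independent experiments.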

[1] = Cytotoxicity against human PBL assessed as inhibition of cell growth; type: cell-based; conditions: peripheral blood lymphocytes (PBL)
Summary of the method: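 Peripheral blood lymphocytes from healthy donors, tested either unstimulated or stimulated with PHA; DMSO ≤0.25% final. Values are mean ± SEM of three separate experiments.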

[2] = Inhibition of bovine brain tubulin polymerisation preincubated with compound followed by GTP addition and measured after 20 mins by turbidimetry based spectrophotometric method; type: tissue-based, Bos taurus
Summary of the method: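 Bovine brain tubulin (10 µM) in glutamate buffer, preincubated with varying compound concentrations at 30 °C, then cooled to 0 °C. GTP added to 0.4 mM final, then warmed to 30 °C in a recording spectrophotometer. Assembly followed by turbidity at 350 nm.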

HeLa [3] = assay: Induction of microtubule network depolymerization in human HeLa cells assessed as appearance of disorganised microtubules at 10 nM after 24 hrs by immunofluorescence staining based confocal microscopic analysis; type: cell-based
Summary of the method: (§1)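 HeLa cells treated 24 h at 10, 50 or 100 nM. They were then fixed in cold 4% formaldehyde for 15 min and stained with anti-β-tubulin for 2 h at room temperature. Alexa 488 secondary and DAPI counterstain followed; imaged by confocal microscopy at 20X.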

HeLa [4] = assay: Induction of microtubule network depolymerization in human HeLa cells assessed as appearance of disorganised microtubules at 100 nM after 24 hrs by immunofluorescence staining based confocal microscopic analysis; type: cell-based; summary of the method: as §1
HeLa [5] = assay: Induction of cell cycle arrest in human HeLa cells assessed as accumulation at G2/M phase at 10 nM after 24 hrs by PI staining based flow cytometric analysis; type: functional
Summary of the method: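 HeLa cells treated 24 h, then fixed in cold 70% ethanol. They were lysed with 0.1% Triton X-100 plus RNase A and stained with PI for flow cytometric DNA content. Means ± SEM of two independent experiments.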

HeLa [6] = assay: Downregulation of MAD-2 expression in human HeLa cells at 10 nM after 48 hrs by Western blot analysis; type: functional, cell-based
Summary of the method: (§2)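 HeLa cells treated 24 or 48 h, then washed in cold PBS and lysed in 0.1% Triton X-100/RNase A at 0 °C. Lysates were cleared at 15,000 x g. 10 µg protein was run on SDS-PAGE and blotted to PVDF, blocked in 5% BSA, and probed 2 h at room temperature with primary antibodies. HRP secondary and ECL detection followed; β-actin reprobe served as loading control.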

HeLa [7] = assay: Induction of apoptosis in human HeLa cells assessed as viable cells at 10 nM measured after 24 hrs by Annexin V-FITC/propidium iodide staining based flow cytometry (reference value: 89.57 %); type: functional; conditions: read-out: Activity
HeLa [8] = assay: Induction of apoptosis in human HeLa cells assessed as early apoptotic cells at 10 nM measured after 24 hrs by Annexin V-FITC/propidium iodide staining based flow cytometry (reference value: 2.1 %); type: functional
HeLa [9] = assay: Induction of apoptosis in human HeLa cells assessed as late apoptotic cells at 10 nM measured after 24 hrs by Annexin V-FITC/propidium iodide staining based flow cytometry (reference value: 6.07 %); type: functional
HeLa [10] = assay: Induction of apoptosis in human HeLa cells assessed as late apoptotic cells at 10 nM measured after 48 hrs by Annexin V-FITC/propidium iodide staining based flow cytometry (reference value: 6.07 %); type: functional
HeLa [11] = assay: Induction of apoptosis in human HeLa cells assessed as necrotic cells at 10 nM measured after 48 hrs by Annexin V-FITC/propidium iodide staining based flow cytometry (reference value: 2.26 %); type: functional
HeLa [12] = assay: Induction of mitochondrial membrane potential loss in human HeLa cells assessed as cells with depolarized mitochondrial membrane at 10 nM after 48 hrs by JC-1 dye-based flow cytometric analysis (reference value: 5.7 %); type: functional
HeLa [13] = assay: Induction of mitochondrial membrane potential loss in human HeLa cells assessed as cells with polarized mitochondrial membrane at 10 nM after 24 hrs by JC-1 dye-based flow cytometric analysis (reference value: 94.3 %); type: functional
HeLa [14] = assay: Induction of apoptosis in human HeLa cells assessed as increase in cleavage of caspase 9 at 10 nM after 24 hrs by Western blot analysis; type: functional, cell-based; summary of the method: as §2
HeLa [15] = assay: Induction of apoptosis in human HeLa cells assessed as reduction in mcl-1 protein expression at 10 nM after 24 hrs by Western blot analysis; type: functional, cell-based
[16] = Antitumor activity mouse E0771 cells implanted in C57BL/6 mouse assessed as reduction tumor mass at 15 mg/kg, ip administered every other day relative to control; type: functional, EO771; design: scale not given: the % may be the effect or the level left
Summary of the method: (§3)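 Seven-week-old female C57BL/6 mice received 4 x 10^5 E0771 cells orthotopically in the mammary fat pad and were randomized once tumors were palpable. Dosing was ip every other day at 5 or 15 mg/kg, with DMSO vehicle in 100 µL. Caliper volume was V=(D×d²)/2, and tumor weight was taken at endpoint; n=5/group. Analysis used two-way ANOVA with Bonferroni.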

[17] = Antitumor activity mouse E0771 cells implanted in C57BL/6 mouse assessed as reduction tumor mass at 5 mg/kg, ip administered every other day relative to control; type: functional, EO771; design: scale not given: the % may be the effect or the level left; summary of the method: as §3
HL-60 = assay: Potency index, ratio […] for human HL-60 cells assessed as inhibition of cell growth; type: functional
SEM cells = assay: Potency index, ratio of CA-4 IC50 to compound IC50 for human SEM cells assessed as inhibition of cell growth; type: functional
Daoy = assay: Potency index, ratio of CA-4 IC50 to compound IC50 for human Daoy cells assessed as inhibition of cell growth; type: functional

With `CCOc1ccc2c(C(=O)c3cc(OC)c(OC)c(OC)c3)c(N)oc2c1` the IC50 (HT-29) was 2.1 nM, the IC50 (Jurkat) was 0.28 nM and the GI50 [1] was 8.7 µM. For the same molecule, the IC50 [2] was 370 nM, the Activity (HeLa [3]) was “Active” and the Activity (HeLa [4]) was “Active”. For the same molecule, the Activity (HeLa [5]) was “Active”, the Activity (HeLa [6]) was “Active” and the viability at 0.01 µM (HeLa [7]) was 64.5%. The Activity (HeLa [8]) was 6.72%, the Activity (HeLa [9]) was 14.05% and the Activity (HeLa [10]) was 23.53%. It also gave an Activity (HeLa [11]) of 21.63%, an Activity (HeLa [12]) of 54.7% and an Activity (HeLa [13]) of 75.7%. For the same molecule, the Activity (HeLa [14]) was “Active”, the Activity (HeLa [15]) was “Active” and the Activity [16] was 45.7%. The Activity [17] was 16.9%, the “Ratio IC50” value (HL-60) was 3 and the “Ratio IC50” value (SEM cells) was 16. The “Ratio IC50” value (Daoy) was 2460.
